According to ChEMBL document CHEMBL1126583, “Potent quinoxaline-spaced phosphono alpha-amino acids of the AP-6 type as competitive NMDA antagonists: synthesis and biological evaluation” (J Med Chem, 1993):

Legend:
Glutamate NMDA receptor [1] = assay: Tested for binding affinity against NMDA receptor, from rat synaptic membrane, using [3H]-CPP as the radioligand.
Method in brief: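 Rat whole-brain crude synaptic membranes, Triton X-100 treated and frozen at -70 °C; 0.2–0.5 mg protein incubated 15 min at 23 °C with 8 nM [3H]CPP in 50 mM Tris HCl pH 7.6. Nonspecific binding defined with 1.0 mM NMDA. Bound ligand separated by centrifugation and counted by scintillation. Triplicates, 5–10 concentrations; IC50 with 95% confidence limits.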

Glutamate NMDA receptor [2] = assay: Tested for binding affinity against NMDA receptor, from rat synaptic membrane, using [3H]TCP as the radioligand.
Method in brief: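 Stimulated binding assay on rat whole-brain synaptic membranes in 5.0 mM Tris HCl pH 7.4. […] 100 μM MK-801 defines nonspecific binding. Filtration through PEI-soaked glass-fiber filters, then scintillation counting. Triplicates, 5–10 concentrations; IC50 with 95% confidence limits.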

Glutamate NMDA receptor [3] = assay: Tested for binding affinity against NMDA receptor, from rat synaptic membrane, using [3H]glycine as the radioligand.
Method in brief: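 Rat whole-brain synaptic membranes washed and resuspended in 50 mM Tris citrate. Separation by centrifugation, then scintillation counting.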

| Structure (SMILES) | IC50 (Glutamate NMDA receptor [1]) [µM] | IC50 (Glutamate NMDA receptor [2]) [µM] | IC50 (Glutamate NMDA receptor [3]) [µM] |
| --- | --- | --- | --- |
| NC(Cc1nc2ccccc2nc1CCP(=O)(O)O)C(=O)O (configuration not stated) | > 1 |  |  |
| Cc1cc2nc(CC(N)C(=O)O)c(CP(=O)(O)O)nc2cc1C (configuration not stated) | 0.0223 | 16.4 |  |
| NC(Cc1nc2cc3ccccc3cc2nc1CP(=O)(O)O)C(=O)O (configuration not stated) | 0.0065 | 5.6 |  |
| CCOC(=O)C(N)Cc1nc2ccccc2nc1CP(=O)(O)O (configuration not stated) | > 1 |  |  |
| COc1cc2nc(CC(N)C(=O)O)c(CP(=O)(O)O)nc2cc1OC (configuration not stated) | 0.832 |  |  |
| NC(Cc1nc2c(Cl)ccc(Cl)c2nc1CP(=O)(O)O)C(=O)O (configuration not stated) | 0.245 |  |  |
| O=C(O)C1CN(CCCP(=O)(O)O)CCN1 (configuration not stated) | 0.113 |  | > 100 |
| NC(Cc1nc2ccccc2nc1/C=C/P(=O)(O)O)C(=O)O (configuration not stated) | > 1 |  |  |
| NC(Cc1cc2nccnc2cc1CP(=O)(O)O)C(=O)O (configuration not stated) | > 1 |  |  |
| NC(CCCCCP(=O)(O)O)C(=O)O (configuration not stated) [AP-7] |  | 302 |  |
| O=C(O)[C@@H]1C[C@H](CP(=O)(O)O)CCN1 [SELFOTEL] | 0.028 | 22.4 | > 100 |

Now from value to compound:

| IC50 (Glutamate NMDA receptor [1]) [µM] | IC50 (Glutamate NMDA receptor [2]) [µM] | IC50 (Glutamate NMDA receptor [3]) [µM] | Structure (SMILES) |
| --- | --- | --- | --- |
| 0.166 |  |  | NC(Cc1nc2cc(F)c(F)cc2nc1CP(=O)(O)O)C(=O)O (configuration not stated) |
| 0.038 | 13.9 | 1.8 | NC(Cc1nc2ccc(Cl)cc2nc1CP(=O)(O)O)C(=O)O (configuration not stated) |
| 0.024 | 8.6 | > 100 | NC(Cc1nc2cc(Cl)ccc2nc1CP(=O)(O)O)C(=O)O (configuration not stated) |
| 0.0034 | 11.7 | 0.61 | NC(Cc1nc2cc(Cl)c(Cl)cc2nc1CP(=O)(O)O)C(=O)O (configuration not stated) |
| > 1 |  |  | NC(Cc1nc2ccccc2nc1CP(=O)(O)O)C(=O)O (single isomer, unassigned; (+)) |
| 0.119 | 28 | 4.7 | NC(Cc1nc2ccccc2nc1CP(=O)(O)O)C(=O)O (stereo in doubt; 7) |
| 0.0293 | 21 |  | NC(Cc1nc2ccccc2nc1CP(=O)(O)O)C(=O)O (stereo in doubt; 9) |
